# Measured values published in ChEMBL document CHEMBL1150875, “Petrosaspongiolides M-R: new potent and selective phospholipase A2 inhibitors from the New Caledonian marine sponge Petrosaspongia nigra” (J Nat Prod, 1998).
# Experiments:
# [1] = target: Acidic phospholipase A2 2 (Naja naja) (UniProt P15445); experiment: Inhibition of Naja Naja venom secretory PLA2 at 10 uM; parameters: scale not given: the % may be the effect or the level left
# Method in brief: (§1)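 Secreted PLA2 from Naja naja venom or bee venom exposed to 10 µM compound. Result reported as percent inhibition, mean ± S.E.M. of n = 6.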
# [2] = target: T1, Phospholipase A2 (Apis mellifera) (UniProt P00630); experiment: Inhibition of bee venom secretory PLA2 at 10 uM; parameters: scale not given: the % may be the effect or the level left; method in brief: as §1
# T1 sequence (whole entry): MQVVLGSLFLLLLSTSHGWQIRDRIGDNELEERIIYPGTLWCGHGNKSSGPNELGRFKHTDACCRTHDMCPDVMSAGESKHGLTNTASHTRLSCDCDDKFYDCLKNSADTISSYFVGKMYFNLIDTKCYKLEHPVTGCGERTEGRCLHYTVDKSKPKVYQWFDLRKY
# Sus scrofa = organism: Sus scrofa; experiment: Inhibition of pig pancreatic secretory PLA2 at 10 uM; parameters: scale not given: the % may be the effect or the level left
# Method in brief: (§2)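 Percent inhibition of the enzyme's activity with test compound at 10 µM. Reported as mean ± S.E.M., n = 6, with significance marked at p < 0.05 and p < 0.01.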
# [3] = target: Phospholipase A2 (Homo sapiens) (UniProt P04054); experiment: Inhibition of human synovial secretory PLA2 at 10 uM; parameters: scale not given: the % may be the effect or the level left; method in brief: as §2
# Sequence of Phospholipase A2 (Homo sapiens) (P04054 23-148 limits assumed): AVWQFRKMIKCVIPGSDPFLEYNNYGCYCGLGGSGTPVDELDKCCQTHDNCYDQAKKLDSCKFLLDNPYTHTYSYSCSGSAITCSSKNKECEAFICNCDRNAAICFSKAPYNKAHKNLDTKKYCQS
# Phospholipase A2 = target: T2, Phospholipase A2 (Apis mellifera, UniProt P00630); experiment: Inhibition of bee venom secretory PLA2
# T2 sequence (P00630 whole entry): T1 sequence (whole entry)
# Sequence of Acidic phospholipase A2 2 (Naja naja) (P15445 whole entry): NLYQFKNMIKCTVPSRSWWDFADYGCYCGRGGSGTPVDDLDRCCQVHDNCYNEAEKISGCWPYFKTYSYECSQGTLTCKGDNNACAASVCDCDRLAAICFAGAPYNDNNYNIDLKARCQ
Structure (SMILES),Activity [1],Activity [2],Activity (Sus scrofa),Activity [3],IC50 (Phospholipase A2)
CC(=O)OC[C@@]1(C)CCC[C@]2(C)[C@H]3CC[C@@H]4[C@H](O)O[C@@H](C5=CC(=O)OC5O)C[C@H]4[C@]3(C)CC[C@@H]12 (stereo partly specified),4.2%,12.5%,0%,30.1%,–
CC(=O)O[C@H]1O[C@@H](C2=CC(=O)OC2O)C[C@@H]2[C@@H]1CCC1[C@@]3(C)CCCC(C)(C)C3CC[C@]12C (stereo partly specified),5.6%,34.8%,0%,59%,–
CC(=O)OC[C@@]1(C)CCC[C@]2(C)[C@H]3CC[C@@H]4[C@H](OC(C)=O)O[C@@H](C5=CC(=O)OC5O)C[C@H]4[C@]3(C)CC[C@@H]12 (stereo partly specified),6.8%,43.9%,11.6%,44%,–
CC1(C)CCC[C@]2(C)[C@H]3CC[C@H](C(=O)O)[C@@H](/C=C/C4=CC(=O)OC4O)[C@]3(C)CC[C@@H]12 (stereo partly specified),1%,18.8%,0.8%,7.1%,–
CC(=O)O[C@@H]1O[C@@H](C2=CC(=O)OC2O)C[C@@H]2[C@@H]1CC[C@H]1[C@@]2(C)CC[C@H]2C(C)(C)CCC[C@]12C (stereo partly specified) [PETROSASPONGIOLIDE M],11.5%,71%,12.3%,68.6%,0.6 µM
CC1=C(CC/C(C)=C/CCC2=CC[C@H](C3=CC(=O)O[C@H]3O)O[C@H]2O)C(C)(C)CCC1 [MANOALIDE],–,–,–,–,7.5 µM
CC(=O)OC1OC(=O)C=C1[C@H]1C[C@@H]2[C@H](CCC3[C@@]4(C)CCCC(C)(C)C4CC[C@]32C)[C@@H](OC(C)=O)O1 (stereo partly specified),6.9%,10.6%,0%,32.1%,–
